Assay outcomes (PubChem)
Hits are enriched below; roughly 11% of the tested compounds scored in any of these assays.
L major viab: inhibitors of Leishmania major promastigote growth; hit rate 9% among 200,000; Leishmania major promastigotes, resazurin fluorescence viability; inhibition, % at 10 µM;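 note: promastigotes grown with compound for 44 hours at 28 °C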
Diaph inh CS: counter-screen for diaphorase-based assays: diaphorase inhibitors and chemical oxidizers | diaphorase resazurin-to-resorufin fluorescence, NADH, 16 min; bacterial (C. kluyveri) enzyme, not human | inhibition, % at 20 µM | hit rate 0.69% among 190,000 | AID 1217;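 active = primary screen inhibition at 20 µM above a set limit, cut at about 50% in these data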;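 note: plate controls were DMSO with full reaction for no effect and wells lacking NADH for full effect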
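Assay system: diaphorase enzyme from Clostridium kluyveri. Quantity: enzyme working solution with 0.14 U/mL diaphorase. Schedule: reaction incubation of 16 min at room temperature. Technique: resorufin fluorescence, excitation 544 nm, emission 590 nm. Controls: No-NADH positive control and DMSO neutral control.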
WT yeast gro inh: growth inhibition of WT yeast, mitochondrial fusion screen; mitochondrial fusion phenotypic screen, WT strain; inhibition, % at 10 µM; hit rate 2.1% among 190,000; in the data active = inhibition above about 58%; tested in S. cerevisiae
Diaph act CS: activates diaphorase or chemically reduces, flagging diaphorase assay artifacts; Diaphorase/resazurin coupled assay, resorufin fluorescence, 16 min; hits give high values; 1 = vehicle wells, 0 = NADH-free wells; activation factor at 20 µM; hit rate 0.005% among 190,000;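 active = diaphorase activity raised at least twofold by the compound at 20 µM; inactive = activation factor below 2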
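System – purified diaphorase enzyme from Clostridium kluyveri · Input – enzyme 0.07 U/mL final · Also added – final NADH 0.114 mM, resazurin 0.1 mM · Measured by – fluorescence of resorufin, 544 nm excitation, 590 nm emission · Timing – 16 min enzyme reaction, ambient temperature · Measure – resorufin increase flagging diaphorase activators or reducers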
G6PDH counter: L. mesenteroides G6PDH inhibition counter-screen | Purified L. mesenteroides G6PDH, diaphorase/resazurin coupled fluorescence, 45 min | inhibition, % at 5 µM | hit rate 0.12% among 200,000 | AID 1020
* hit, by the source's call. Cut-off read from the data, not from the text of the source, unless noted: active = inhibition above about 50%; inactive = the rest.

Results for COc1ccc(CNc2ncccn2)cc1OC ?
L major viab: -8.1; Diaph inh CS: -14.5; WT yeast gro inh: 2.1; Diaph act CS: 1.1; G6PDH counter: 1.2

Results for Cc1c(NC(=O)CCc2ccccc2)cccc1[N+](=O)[O-] ?
L major viab: 1.5; Diaph inh CS: 12.4; WT yeast gro inh: 5.8; Diaph act CS: 0.9; G6PDH counter: 1.9

Results for CCCCOC(=O)C1=C(C)Nc2ncnn2C1c1ccc(OC)c(OC)c1OC (configuration not stated) ?
L major viab: 14.4; Diaph inh CS: 11.6; WT yeast gro inh: -4.0; Diaph act CS: 0.9; G6PDH counter: 6.7

Results for C[C@@H]1CN(C2CCN(Cc3nc(CC4CC4)no3)CC2)C[C@H](C)O1 ?
L major viab: 85.5*; WT yeast gro inh: 18.0; G6PDH counter: 2.7

Results for CCN(CC)S(=O)(=O)c1cccc(NC(=O)COc2ncnc3sccc23)c1 ?
L major viab: -4.0; Diaph inh CS: 15.2; WT yeast gro inh: -8.8; Diaph act CS: 0.8; G6PDH counter: 3.8

How did COc1ccccc1-c1nc(-c2ccccn2)no1 do in these assays?
L major viab: 4.0; Diaph inh CS: 5.9; WT yeast gro inh: 43.5; Diaph act CS: 0.9; G6PDH counter: -3.5

What do the screens show for `Nc1nonc1-c1nc2ccccc2n1CC(=O)N/N=C/c1ccc(-c2cccc(C(=O)O)c2)o1`?
L major viab: -6.0; Diaph inh CS: 52.1*; WT yeast gro inh: -40.4; Diaph act CS: 0.5; G6PDH counter: -6.2

Results for COc1ccc(/C=C(\C#N)C(=O)NCc2cccnc2)cc1OC ?
L major viab: -1.0; Diaph inh CS: -0.4; WT yeast gro inh: -9.2; Diaph act CS: 1; G6PDH counter: 6.8

What do the screens show for `CCN(CC)S(=O)(=O)c1ccc2c(c1)c(=O)c(C(=O)NCc1ccco1)cn2C`?
L major viab: 29.2; Diaph inh CS: 11.2; WT yeast gro inh: -12.6; Diaph act CS: 0.9; G6PDH counter: 2.1

How did COc1ccc(-c2cc(C(=O)OC3CCOC3=O)c3ccccc3n2)cc1 (configuration not stated) do in these assays?
L major viab: -1.8; Diaph inh CS: 22.6; WT yeast gro inh: 4.2; Diaph act CS: 0.8; G6PDH counter: -1.8

Results for O=C(CC1C(=O)N(c2ccccc2)C(=S)N1c1ccccc1)c1ccc(Br)cc1 (configuration not stated) ?
L major viab: 50.9*; Diaph inh CS: 24.4; WT yeast gro inh: 12.6; Diaph act CS: 0.8; G6PDH counter: -12.0

Results for On1c(-c2ccc(Cl)cc2)nc2ccccc21 ?
L major viab: -2.1; Diaph inh CS: -4.9; WT yeast gro inh: 78.9*; Diaph act CS: 1; G6PDH counter: 4.2

Results for COc1ccc(C)cc1NC(=O)c1ccc([N+](=O)[O-])cc1[N+](=O)[O-] ?
L major viab: 52.5*; Diaph inh CS: 11.0; WT yeast gro inh: -19.7; Diaph act CS: 0.9; G6PDH counter: 13.7

Results for O=C(/C=C/c1ccc(O)c(O)c1)c1ccc(S(=O)(=O)N2CCCCCC2)cc1 ?
L major viab: 95.2*; Diaph inh CS: 52.2*; WT yeast gro inh: -17.9; Diaph act CS: 0.5; G6PDH counter: 6.1

How did COc1ccc(C2C(C#N)=C(N)Oc3cc(C)n(Cc4ccco4)c(=O)c32)cc1 (configuration not stated) do in these assays?
L major viab: 16.9; Diaph inh CS: 16.2; WT yeast gro inh: 11.1; Diaph act CS: 0.8; G6PDH counter: 3.9

Results for CC1CC(NC(=O)CCn2c(=O)oc3ccccc32)CC(C)(C)C1 (configuration not stated) ?
L major viab: 99.4*; Diaph inh CS: 10.4; WT yeast gro inh: 2.5; Diaph act CS: 0.9; G6PDH counter: 20.8

How did O=C(Nc1cccc([N+](=O)[O-])c1)c1ccc2c(c1)OCCO2 do in these assays?
L major viab: 51.9*; Diaph inh CS: 13.0; WT yeast gro inh: -3.1; Diaph act CS: 0.9; G6PDH counter: 6.4

Results for CC(=O)N(C(C)=O)C1=C(C#N)C2(CCCCC2)Cc2ccccc21 ?
L major viab: -0.7; Diaph inh CS: 6.3; WT yeast gro inh: -7.0; Diaph act CS: 0.9; G6PDH counter: 1.5

What do the screens show for `O=C(N[C@@H](Cc1ccccc1)c1nc2ccccc2[nH]1)c1cc([N+](=O)[O-])ccc1Cl`?
L major viab: 89.5*; Diaph inh CS: 10.6; WT yeast gro inh: -5.5; Diaph act CS: 0.9; G6PDH counter: 0.2

What do the screens show for `Cc1ccccc1NC(=S)NC1CCN(Cc2ccccc2)CC1`?
L major viab: 93.6*; Diaph inh CS: 10.5; WT yeast gro inh: 8.2; Diaph act CS: 0.9; G6PDH counter: 21.7

How did O=C(Cn1cc2c(n1)CCCCC2)NC1CCN(Cc2ccccc2)CC1 do in these assays?
L major viab: 82.6*; Diaph inh CS: 17.0; WT yeast gro inh: 4.8; Diaph act CS: 0.8; G6PDH counter: -5.9

What do the screens show for `CCN(CC)CCN(C(=O)c1ccc2c(c1)CCCC2)c1nc2ccc(F)cc2s1`?
L major viab: 35.5; Diaph inh CS: 12.0; WT yeast gro inh: 37.3; Diaph act CS: 0.9; G6PDH counter: 2.5

What do the screens show for `Cc1oc(-c2ccccc2F)nc1CS(=O)(=O)CC(=O)N1CCN(c2ccccc2)CC1`?
L major viab: 1.8; Diaph inh CS: 21.8; WT yeast gro inh: 10.8; Diaph act CS: 0.8; G6PDH counter: -0.8

What do the screens show for `Cc1sc2c(c1C)c(=O)n(-c1ccc(Cl)cc1)c(=O)n2Cc1cc(=O)n2ccccc2n1`?
L major viab: 2.6; Diaph inh CS: 9.9; WT yeast gro inh: -9.5; Diaph act CS: 0.9; G6PDH counter: -21.9

How did COc1ccc(NC(=O)CN(C)CC(=O)Nc2cccc(S(=O)(=O)N(C)c3ccccc3)c2)cc1 do in these assays?
L major viab: 81.4*; Diaph inh CS: 18.0; WT yeast gro inh: -4.4; Diaph act CS: 0.8; G6PDH counter: 7.3

How did Cc1c(Cl)cccc1NC(=S)NCC1COc2ccccc2O1 (configuration not stated) do in these assays?
L major viab: 16.8; Diaph inh CS: 10.8; WT yeast gro inh: 59.4*; Diaph act CS: 0.9; G6PDH counter: -1.2

What do the screens show for `Cc1ccc(C)c(Cn2cnc3c(cnn3C(C)(C)C)c2=O)c1`?
L major viab: 6.3; Diaph inh CS: 0.9; WT yeast gro inh: 61.0*; Diaph act CS: 1; G6PDH counter: 3.9

What do the screens show for `COCCNC(=O)Cn1c(=O)n(CCCCCC(=O)Nc2ccccc2)c(=O)c2sccc21`?
L major viab: -2.9; Diaph inh CS: 11.0; WT yeast gro inh: 1.9; Diaph act CS: 0.9; G6PDH counter: 31.6

How did Cc1ccccc1C(=O)NNC(=O)C(=O)N1CCCCC1 do in these assays?
L major viab: 25.9; Diaph inh CS: 3.6; WT yeast gro inh: -10.0; Diaph act CS: 1; G6PDH counter: -8.8

How did Cc1ccc2cc3c(NC(=O)C(C)C)nn(C)c3nc2c1 do in these assays?
L major viab: 7.5; Diaph inh CS: 2.2; WT yeast gro inh: 6.0; Diaph act CS: 1; G6PDH counter: 12.5

What do the screens show for `CC(C)(c1ccccc1)c1ccc(OCCCN2CCNCC2)cc1`?
L major viab: 100.5*; Diaph inh CS: 2.3; WT yeast gro inh: 96.7; Diaph act CS: 1; G6PDH counter: 11.8
